# System: U2OS
# Assay: Multiplex assay against U2OS
# Type: toxicity, cell-based
# Conditions: human
# Outline: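 Four dyes were applied at seeding to live cells: Hoechst33342, BioTracker Green Microtubule Cytoskeleton Dye, MitoTracker Red and Annexin V Alexa Fluor 680. Imaging after compound addition used a CQ1 microscope at 37°C and 5% CO2. CellPathfinder machine-learning gating then sorted cells into Hoechst high-intensity objects or normal cells, normal cells into healthy, pyknosed or fragmented nuclei, and pyknosed cells into mitotic or apoptotic, with tubulin, mitochondrial-mass and membrane-permeability phenotypes given as per cents of healthy-nucleus cells.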
# [1] = 12 h, 1 µM, compound concentration 1 uM, replicate 1
# [2] = 12 h, 1 µM, compound concentration 1 uM, replicate 2
# [3] = 12 h, 10 µM, compound concentration 10 uM, replicate 1
# [4] = 12 h, 10 µM, compound concentration 10 uM, replicate 2
# [5] = 24 h, 1 µM, compound concentration 1 uM, replicate 1
# [6] = 24 h, 1 µM, compound concentration 1 uM, replicate 2
# [7] = 24 h, 10 µM, compound concentration 10 uM, replicate 1
# [8] = 24 h, 10 µM, compound concentration 10 uM, replicate 2
# [9] = 48 h, 1 µM, compound concentration 1 uM, replicate 1
# [10] = 48 h, 1 µM, compound concentration 1 uM, replicate 2
# [11] = 48 h, 10 µM, compound concentration 10 uM, replicate 1
# [12] = 48 h, 10 µM, compound concentration 10 uM, replicate 2
smiles,measurement,setting,value
CN(C)C(=O)Cn1cc(-c2ccc(-c3nnc4ccccn34)cc2)cn1,Population Apoptotic (%),[1],90%
same,Population Fragmented Nuclei (%),[1],25%
same,Population Healthy Nuclei (%),[1],66%
same,Population Hoechst High Intensity Objects (%),[1],1%
same,Population Membrane Permeable-Phenotype (%),[1],6%
same,Population Mitochondria Different-Phenotype (%),[1],1%
same,Population Mitotic Cells (%),[1],9%
same,Population Normal (%),[1],98%
same,Population Pyknosed Nuclei (%),[1],8%
same,Population Tubulin-Different-Phenotype (%),[1],3%
same,Total Cell Count,[1],251
same,Population Fragmented Nuclei (%),[2],22%
same,Population Healthy Nuclei (%),[2],68%
same,Population Hoechst High Intensity Objects (%),[2],0%
same,Population Membrane Permeable-Phenotype (%),[2],3%
same,Population Mitochondria Different-Phenotype (%),[2],6%
same,Population Normal (%),[2],99%
same,Population Pyknosed Nuclei (%),[2],9%
same,Population Tubulin-Different-Phenotype (%),[2],4%
same,Total Cell Count,[2],123
same,Population Apoptotic (%),[3],95%
same,Population Fragmented Nuclei (%),[3],26%
same,Population Healthy Nuclei (%),[3],65%
same,Population Hoechst High Intensity Objects (%),[3],1%
same,Population Membrane Permeable-Phenotype (%),[3],4%
same,Population Mitochondria Different-Phenotype (%),[3],1%
same,Population Mitotic Cells (%),[3],4%
same,Population Normal (%),[3],98%
same,Population Pyknosed Nuclei (%),[3],7%
same,Population Tubulin-Different-Phenotype (%),[3],3%
same,Total Cell Count,[3],298
same,Population Apoptotic (%),[4],90%
same,Population Fragmented Nuclei (%),[4],11%
same,Population Healthy Nuclei (%),[4],81%
same,Population Mitochondria Different-Phenotype (%),[4],0%
same,Population Mitotic Cells (%),[4],10%
same,Total Cell Count,[4],140
same,Population Apoptotic (%),[5],94%
same,Population Fragmented Nuclei (%),[5],22%
same,Population Healthy Nuclei (%),[5],71%
same,Population Hoechst High Intensity Objects (%),[5],0%
same,Population Membrane Permeable-Phenotype (%),[5],4%
same,Population Mitochondria Different-Phenotype (%),[5],2%
same,Population Mitotic Cells (%),[5],5%
same,Population Normal (%),[5],99%
same,Population Pyknosed Nuclei (%),[5],5%
same,Population Tubulin-Different-Phenotype (%),[5],1%
same,Total Cell Count,[5],315
same,Population Apoptotic (%),[6],100%
same,Population Fragmented Nuclei (%),[6],17%
same,Population Healthy Nuclei (%),[6],74%
same,Population Membrane Permeable-Phenotype (%),[6],7%
same,Population Mitochondria Different-Phenotype (%),[6],7%
same,Population Mitotic Cells (%),[6],0%
same,Population Normal (%),[6],100%
same,Population Pyknosed Nuclei (%),[6],8%
same,Population Tubulin-Different-Phenotype (%),[6],4%
same,Total Cell Count,[6],131
same,Population Apoptotic (%),[7],86%
same,Population Fragmented Nuclei (%),[7],22%
same,Population Healthy Nuclei (%),[7],66%
same,Population Hoechst High Intensity Objects (%),[7],2%
same,Population Membrane Permeable-Phenotype (%),[7],4%
same,Population Mitochondria Different-Phenotype (%),[7],1%
same,Population Mitotic Cells (%),[7],13%
same,Population Normal (%),[7],97%
same,Population Pyknosed Nuclei (%),[7],11%
same,Population Tubulin-Different-Phenotype (%),[7],2%
same,Total Cell Count,[7],333
same,Population Apoptotic (%),[8],87%
same,Population Fragmented Nuclei (%),[8],10%
same,Population Healthy Nuclei (%),[8],85%
same,Population Hoechst High Intensity Objects (%),[8],1%
same,Population Membrane Permeable-Phenotype (%),[8],7%
same,Population Mitotic Cells (%),[8],12%
same,Population Normal (%),[8],98%
same,Population Pyknosed Nuclei (%),[8],4%
same,Population Tubulin-Different-Phenotype (%),[8],3%
same,Total Cell Count,[8],180
same,Population Apoptotic (%),[9],87%
same,Population Fragmented Nuclei (%),[9],16%
same,Population Healthy Nuclei (%),[9],75%
same,Population Hoechst High Intensity Objects (%),[9],2%
same,Population Membrane Permeable-Phenotype (%),[9],4%
same,Population Mitochondria Different-Phenotype (%),[9],2%
same,Population Mitotic Cells (%),[9],12%
same,Population Normal (%),[9],97%
same,Population Pyknosed Nuclei (%),[9],7%
same,Population Tubulin-Different-Phenotype (%),[9],1%
same,Total Cell Count,[9],426
same,Population Apoptotic (%),[10],93%
same,Population Fragmented Nuclei (%),[10],11%
same,Population Healthy Nuclei (%),[10],67%
same,Population Membrane Permeable-Phenotype (%),[10],7%
same,Population Mitochondria Different-Phenotype (%),[10],3%
same,Population Mitotic Cells (%),[10],6%
same,Population Pyknosed Nuclei (%),[10],20%
same,Population Tubulin-Different-Phenotype (%),[10],3%
same,Total Cell Count,[10],158
same,Population Apoptotic (%),[11],95%
same,Population Fragmented Nuclei (%),[11],21%
same,Population Healthy Nuclei (%),[11],67%
same,Population Hoechst High Intensity Objects (%),[11],3%
same,Population Membrane Permeable-Phenotype (%),[11],8%
same,Population Mitochondria Different-Phenotype (%),[11],4%
same,Population Mitotic Cells (%),[11],4%
same,Population Normal (%),[11],96%
same,Population Pyknosed Nuclei (%),[11],11%
same,Population Tubulin-Different-Phenotype (%),[11],4%
same,Total Cell Count,[11],418
same,Population Apoptotic (%),[12],85%
same,Population Fragmented Nuclei (%),[12],8%
same,Population Healthy Nuclei (%),[12],81%
same,Population Hoechst High Intensity Objects (%),[12],2%
same,Population Membrane Permeable-Phenotype (%),[12],6%
same,Population Mitochondria Different-Phenotype (%),[12],2%
same,Population Mitotic Cells (%),[12],14%
same,Population Normal (%),[12],97%
same,Population Pyknosed Nuclei (%),[12],9%
same,Population Tubulin-Different-Phenotype (%),[12],2%
same,Total Cell Count,[12],284
